Inconclusive results are not listed.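 Rule for the calls, unless noted: active = viability increase at or above a cutoff of the median across tested compounds plus 3 SD (cut at about 8.5% in these data, passing the limit was not always enough); inconclusive = some gains above the cutoff, reason not given; inactive = the rest.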
What was measured:
[1] = S. cerevisiae growth inhibition in permissive medium (OD615), pilot counter-assay for S. cerevisiae lifespan shortening project, permissive growth control (AID 705;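 active = growth inhibition above 25% in both replicates, a cutoff set 3 SD above the mean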); conditions: OD615, 24 h, at 10 µM, hits give high values
Method in brief: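 System: S. cerevisiae with engineered DeaD lifespan system. Medium: SC raffinose/galactose permissive medium. Doses: single compound dose of 10 µM, 0.25% DMSO final. Schedule: 24 h exposure, 30 °C. Measured by: OD615 turbidity read. Read-out: growth inhibition.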

[2] = S. cerevisiae growth inhibition in restrictive medium, OD615, pilot screen, restrictive growth control, yeast lifespan reduction project (AID 706;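 active = growth inhibition above a set limit, 3 SD over mean compound inhibition, in both replicates, cut at about 43% in these data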;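 note: modified DeaD lifespan yeast strain shifted to restrictive glucose medium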); conditions: OD615, 48 h, at 10 µM, hits give high values
Method in brief: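 Assay system – genetically modified Saccharomyces cerevisiae, DeaD replicative lifespan assay strain · Medium – CSMM-D glucose medium · Doses – 10 µM compound, 0.25% DMSO · Times – 4 h pre-incubation, 48 h exposure at 30 °C · Signal – optical density at 615 nm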

[3] = doxorubicin toxicity protection in MRP-1 cells – H69AR cells, CellTiter-Glo, duplicate, MRP-1 activator project, pilot screen (AID 807); conditions: H69AR viability with doxorubicin, CellTiter-Glo luminescence; at 10 µM; hits give high values;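 note: compound pretreatment 18-22 h then 72 h combined with doxorubicin; 0% = doxorubicin alone and 100% = vehicle without doxorubicin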
[4] = viability of HCT116 without oncogenic beta-catenin – human colon tumor cells, pilot screen (AID 823;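 active = cell viability at or below a set limit in both duplicate runs, the limit being the all-compound median minus 4 SD, cut at about 23% in these data, passing the limit was not always enough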;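 note: 0% = wells killed by 20 µM Hyamine and 100% = untreated DMSO cell wells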); conditions: HCT116 beta-catenin knockout viability, CellTiter-Glo, 60 h; at 10 µM; hits give low values
[5] = viability of PTEN-null HCT116 cells – cell-based, HCT116 clonal line, CellTiter-Glo, pilot screen (AID 824;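 active = viability at or below 27.92% in each of two runs, the all-compound median minus 4 SD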;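 note: 0% = 20 µM Hyamine control and 100% = vehicle cell control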); conditions: HCT116 PTEN-deleted viability, 60 h, at 10 µM, hits give low values
[6] = RAM pathway blockade in budding yeast – dse1pr::URA3 reporter, 5-FOA selection, pilot screen (AID 869;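 active = inhibition over a set limit, the all-compound mean plus 3 SD, in both replicate runs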;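 note: 0% = DMSO wells with no growth and 100% = 10 µM 1-NA-PP1 with full growth; RAM network block rescues cells from 5-FOA so hits raise OD615 growth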); conditions: S. cerevisiae dse1pr::URA3 5-FOA growth, OD615, 2 d; at 10 µM; hits give high values; strain carries analog-sensitive mutant Cbk1 kinase
[7] = RAM signaling pathway blockade in yeast – S. cerevisiae, Pdr1DBD-CYC8 efflux-inhibited sensitized strain, primary screen (AID 1298;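 active = RAM network inhibition above 8.4% in each of two replicates, 3 SD over the compound average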;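 note: 0% = DMSO untreated cells without growth and 100% = 10 µM 1-NA-PP1 full growth; higher means more yeast growth rescued from 5-FOA killing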); conditions: S. cerevisiae cbk1-as DSE1-URA3 strain, 5-FOA growth OD615, 2 d; at 50 µM; hits give high values

c1coc(-c2nc(-c3ccco3)c(-c3ccco3)nc2-c2ccco2)c1
inactive: growth inhibition [1] -25.2% | growth inhibition [2] -38.9% | viability increase [3] -2.54% | viability [4] 97.6% | viability [5] 86.5% | inhibition [6] 2.14% | RAM network inhibition [7] 0.57%

CCOC(=O)Cn1c(=O)oc2cc(S(=O)(=O)N(C)Cc3ccco3)ccc21
inactive: growth inhibition [1] -13.2% | growth inhibition [2] -14% | viability increase [3] -4.08% | viability [4] 99.9% | viability [5] 94.1% | inhibition [6] 3.37% | RAM network inhibition [7] 4.56%

CSc1nnc(-c2ccco2)n1-c1ccccc1
inactive: growth inhibition [1] -6.73% | growth inhibition [2] 6.08% | viability increase [3] -0.4% | viability [4] 94.6% | viability [5] 90% | inhibition [6] 2.92% | RAM network inhibition [7] 5.77%

Cc1cc(N2CCOCC2)cc(C)[n+]1[O-]
inactive: growth inhibition [1] -2.4% | growth inhibition [2] -2.99% | viability increase [3] -1.54% | viability [4] 89.5% | viability [5] 93.2% | inhibition [6] -0.115% | RAM network inhibition [7] 1.76%

O=c1oc2c3c4c(cc2c2c1CCC2)OCCN4CCC3
inactive: growth inhibition [1] -8.18% | growth inhibition [2] -0.795% | viability increase [3] -7.31% | viability [4] 58.3% | viability [5] 67.3% | inhibition [6] 0.055% | RAM network inhibition [7] 5.48%

COc1ccccc1NC(=O)Nc1ccc(Br)cn1
inactive: growth inhibition [1] -10.3% | growth inhibition [2] -15.5% | viability increase [3] -2.09% | viability [4] 92.6% | viability [5] 87.7% | inhibition [6] 2.98% | RAM network inhibition [7] 8.69%

CC(C)(C)NC(=O)Cn1c(=O)oc2cc(S(=O)(=O)N3CCc4ccccc43)ccc21
inactive: growth inhibition [1] 0.45% | growth inhibition [2] -12.1% | viability increase [3] -3.16% | viability [4] 90% | viability [5] 89.5% | inhibition [6] 0.05% | RAM network inhibition [7] 7.21%

COc1ccc(C2C/C(=N\O)C(C)(C)O2)cc1 (stereo unspecified)
inactive: growth inhibition [1] -16.5% | growth inhibition [2] -4.77% | viability increase [3] -0.83% | viability [4] 97.1% | viability [5] 93.7% | inhibition [6] 1.06% | RAM network inhibition [7] 3.9%

CCn1ccnc1C(O)c1cccc(OC)c1OC (stereo unspecified)
inactive: growth inhibition [1] -8.24% | growth inhibition [2] -3.01% | viability increase [3] -0.74% | viability [4] 108% | viability [5] 96.3% | inhibition [6] 2.75% | RAM network inhibition [7] 3.57%

CC1(C)CC(=O)C(C=NCCCN2CCOCC2)=C(O)C1
inactive: growth inhibition [1] -0.685% | growth inhibition [2] 0.465% | viability increase [3] -0.36% | viability [4] 97.6% | viability [5] 97% | inhibition [6] -0.16% | RAM network inhibition [7] -0.83%

Cc1ccc(-n2ncc3c(NCCCN4CCOCC4)ncnc32)c(C)c1
inactive: growth inhibition [1] -6.19% | growth inhibition [2] 6.86% | viability increase [3] -1.79% | viability [4] 96.1% | viability [5] 93.9% | inhibition [6] 2.75% | RAM network inhibition [7] 0.42%

CCOc1ccccc1NC(=O)CN(c1cc(C)cc(C)c1)S(=O)(=O)c1c(C)noc1C
inactive: growth inhibition [1] -22.6% | growth inhibition [2] -12.1% | viability increase [3] -1.39% | viability [4] 106% | viability [5] 95.1% | inhibition [6] 1.51% | RAM network inhibition [7] 1.81%

CCN(CC)c1ccc(NC(=O)C2CC3CCC2C3)cc1 (stereo unspecified)
inactive: growth inhibition [1] -9.15% | growth inhibition [2] -4.45% | viability increase [3] 1.44% | viability [4] 69.6% | viability [5] 80.6% | inhibition [6] 1.14% | RAM network inhibition [7] 6.6%

O=C(C1CCN(S(=O)(=O)c2cccc3cccnc23)CC1)N1CCN(Cc2ccccc2)CC1
inactive: growth inhibition [1] 8.83% | growth inhibition [2] 5.8% | viability increase [3] 0.23% | viability [4] 105% | viability [5] 99.5% | inhibition [6] -0.39% | RAM network inhibition [7] 1.71%

COc1ccc(N(CC(=O)N2CCN(C)CC2)S(=O)(=O)c2ccccc2)cc1OC
inactive: growth inhibition [1] -16.8% | growth inhibition [2] -19.4% | viability increase [3] -1.07% | viability [4] 104% | viability [5] 91.8% | inhibition [6] 0.195% | RAM network inhibition [7] 1.1%

CCOC(=O)c1ccccc1N1C(=O)CSC1=S
inactive: growth inhibition [1] -22.3% | growth inhibition [2] -19.6% | viability increase [3] -4.62% | viability [4] 96% | viability [5] 91.1% | inhibition [6] 1.11% | RAM network inhibition [7] 0.73%

CCn1c(CNC(=O)c2cccc(C)c2)nc2ccccc21
inactive: growth inhibition [1] -6.91% | growth inhibition [2] -5.74% | viability increase [3] -0.3% | viability [4] 99.6% | viability [5] 97.2% | inhibition [6] 2.5% | RAM network inhibition [7] 5%

COc1ccc(C2C(C(=O)Nc3cccnc3)=C(C)Nc3nc(-c4ccco4)nn32)cc1 (stereo unspecified)
inactive: growth inhibition [1] 4.86% | growth inhibition [2] -9.13% | viability increase [3] -1.69% | viability [4] 108% | viability [5] 104% | inhibition [6] 0.55% | RAM network inhibition [7] 2.07%

COc1ccc(CCC(C(O)C(F)(F)F)S(=O)c2ccccc2)cc1 (stereo unspecified)
inactive: growth inhibition [1] -4.67% | growth inhibition [2] -15.5% | viability increase [3] -0.87% | viability [4] 95.4% | viability [5] 101% | inhibition [6] 0.54% | RAM network inhibition [7] 7.13%

O=C(OCN1C(=O)c2ccccc2C1=O)c1cccs1
inactive: growth inhibition [1] -2.01% | growth inhibition [2] -11.2% | viability increase [3] -0.64% | viability [4] 94.7% | viability [5] 96.5% | inhibition [6] 1.2% | RAM network inhibition [7] 1.51%

Cc1c(NC(=O)C2CC=CCC2C(=O)O)c(=O)n(-c2ccccc2)n1C (stereo unspecified)
inactive: growth inhibition [1] -5.59% | growth inhibition [2] -6.86% | viability increase [3] -0.87% | viability [4] 101% | viability [5] 94.3% | inhibition [6] 1.54% | RAM network inhibition [7] 1.99%

COc1ccc(N2CCN(S(=O)(=O)c3cccc4cccnc34)CC2)cc1
inactive: growth inhibition [1] -3.57% | growth inhibition [2] 8.34% | viability increase [3] -2.89% | viability [4] 84.9% | viability [5] 83.6% | inhibition [6] 0.47% | RAM network inhibition [7] 3.66%

CN1CCN(CCCNC(=O)c2cn(C)c3ccc(S(=O)(=O)N(C)C)cc3c2=O)CC1
inactive: growth inhibition [1] -0.94% | growth inhibition [2] 2.12% | viability increase [3] -0.23% | viability [4] 103% | viability [5] 103% | inhibition [6] -0.355% | RAM network inhibition [7] 5.1%

Reference: PubChem BioAssay
